Test results from paper PMC6022754 (Bioorganic & medicinal chemistry letters, 2017).

How the values were obtained:
[1] = computed physicochemical properties; conditions: LipE = pCC50 (HT29) – logD (at pH 7.4)
Summary of the method: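 Lipophilic efficiency: CC50 taken from whole-cell HT29 growth-inhibition screening, not an enzymatic target-based assay. The value is converted to pCC50, and logD at pH 7.4 is subtracted from it.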

[2] = test system: human colon tumor xenograft; conditions: human colon tumor xenograft model; cited from earlier work
[3] = test system: HT29 colorectal carcinoma cell line; assay: quantitative high-throughput screening, HT29 cell growth inhibition; assay type: cell-based; conditions: HT29 cells, vs SSA (1)
[4] = test system: PC3 prostate cancer cell line; assay: quantitative high-throughput screening, PC3 cell growth inhibition; assay type: cell-based; conditions: PC3 cells, vs SSA (1)
[5] = test system: MDA-MB-231 breast cancer cell line; assay: quantitative high-throughput screening, MDA-MB-231 cell growth inhibition; assay type: cell-based; conditions: MDA-MB-231 cells, vs SSA (1)
[6] = BJ cell cytotoxicity counter screen; assay type: cell-based; conditions: human, BJ cells (normal human foreskin fibroblast cell line)

Row | SMILES | EC50 [6] [µM] | also measured
1 | CSc1ccc(/C=C2/C(C)=C(CC(=O)NCCN(C)C)c3cc(F)ccc32)cc1 [Compound 1, sulindac sulfide amide] | – | LipE [1]: 1.78; in vivo antitumor activity [2]: comparable to sulindac
2 | CSc1ccc(/C=C2/C(C)=C(CC(=O)NCCCN(C)C)c3cc(F)ccc32)cc1 [Compound 2] | – | reduction of activity compared to lead compound 1, HT29 [3]: 4 fold; reduction of activity compared to lead compound 1, PC3 [4]: 2 fold; reduction of activity compared to lead compound 1, MDA-MB-231 [5]: 2 fold
3 | CCN(CC)CCCNC(=O)CC1=C(C)/C(=C/c2ccc(SC)cc2)c2ccc(F)cc21 [Compound 4] | > 7.57 | –
4 | CSc1ccc(/C=C2/C(C)=C(CC(=O)N(C)CCN(C)C)c3cc(F)ccc32)cc1 [Compound 5] | > 7.57 | –
5 | CC1=C(CC(=O)NCCCN(C)C)c2cc(F)ccc2/C1=C\c1nc2ccccc2s1 [Compound 33] | > 7.57 | –
6 | CC1=C(CC(=O)N(C)CCN(C)C)c2cc(F)ccc2/C1=C\c1nc2ccccc2s1 [Compound 35] | > 7.57 | –
7 | CSc1ccc(/C=C2/C(C)=C(CC(=O)NCCC3CCCN3C)c3cc(F)ccc32)cc1 (centres unmarked) [Compound 41] | – | LipE [1]: > 3
8 | CSc1ccc(/C=C2/C(C)=C(CC(=O)N3CCC[C@H]3CN3CCCC3)c3cc(F)ccc32)cc1 [Compound 43] | > 7.57 | –
9 | CSc1ccc(/C=C2/C(C)=C(CC(=O)N3CCN(CCCN(C)C)CC3)c3cc(F)ccc32)cc1 [Compound 44] | > 7.57 | –
10 | CSc1ccc(/C=C2/C(C)=C(CC(=O)N3CCN(CCN(C)C)CC3)c3cc(F)ccc32)cc1 [Compound 45] | > 7.57 | –
11 | CSc1ccc(/C=C2/C(C)=C(CC(=O)N3CCN(c4ccncc4)CC3)c3cc(F)ccc32)cc1 [Compound 46] | > 7.57 | –
12 | CSc1ccc(/C=C2/C(C)=C(CC(=O)N3CCCN(C)CC3)c3cc(F)ccc32)cc1 [Compound 50] | > 7.57 | –
13 | COc1cc(/C=C2/C(C)=C(CC(=O)N3CCN(c4ccncc4)CC3)c3cc(F)ccc32)cc(OC)c1OC [Compound 59] | > 7.57 | –
14 | CC1=C(CC(=O)NCCN2CCCC2)c2cc(F)ccc2/C1=C\c1nc2ccccc2s1 [Compound 61] | > 7.57 | LipE [1]: > 3
15 | CC1=C(CC(=O)N2CCN(CCCN(C)C)CC2)c2cc(F)ccc2/C1=C\c1nc2ccccc2s1 [Compound 62] | > 7.57 | LipE [1]: > 3
16 | CC1=C(CC(=O)N2CCN(c3ccncc3)CC2)c2cc(F)ccc2/C1=C\c1nc2ccccc2s1 [Compound 63] | > 7.57 | –
17 | CSc1ccc(/C=C2/C(C)=C(CC(=O)NCc3ccccc3)c3cc(F)ccc32)cc1 [Compound 72] | – | reduction of activity compared to lead compound 1, HT29 [3]: 4 fold; reduction of activity compared to lead compound 1, PC3 [4]: 4 fold; reduction of activity compared to lead compound 1, MDA-MB-231 [5]: 1.5 fold
18 | CC1=C(CC(=O)NCc2ccccc2)c2cc(F)ccc2/C1=C\c1ccc([S+](C)[O-])cc1 (centres unmarked) [Compound 79] | > 7.57 | –
19 | COc1cc(/C=C2/C(C)=C(CC(=O)N(C)CCN(C)C(=O)[C@@H](N)C(C)C)c3cc(F)ccc32)cc(OC)c1OC [Compound 89] | > 7.57 | –
